{"source": "paper PMC4504105", "about": "(Journal of Cancer, 2015)", "key": {"PC-3M cells [1]": {"test_system": "PC-3M cells", "assay": "Cancer cell proliferation", "assay_type": "cell-based", "summary_of_the_method": "(§1)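 PC-3M, […] or Bcap37 cells kept in RPMI 1640 with 10% FBS and 1% penicillin/streptomycin, 37°C, 5% CO2. In 96-well plates, treated 48 h with graded concentrations of test compound or of a reference proteasome inhibitor in parallel. Survival by sulforhodamine B staining. IC50 given as mean ± SD, three independent experiments.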"}, "PC-3M cell xenograft": {"test_system": "PC-3M cell xenograft", "assay": "PC-3M xenograft tumor model", "assay_type": "in vivo, Balb/c male nude mice", "details": "intraperitoneal, twice weekly, day 37", "summary_of_the_method": "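Male Balb/c nude mice, 4-5 weeks, SPF. 3×10^6 PC-3M cells in PBS injected s.c. into the right flank. At about 0.2 cm3, randomised to 5 groups of 7: saline, reference inhibitor 1.25 mg/kg, test compound 1.25, 2.25 or 3.25 mg/kg. Dosed i.p. twice weekly, 11 times over 36 days. Volume = a×b²/2, measured before each dose; final measurement on day 37.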"}, "Bcap37 cells": {"test_system": "Bcap37 cells", "assay": "Cancer cell proliferation", "assay_type": "cell-based", "details": "read-out: IC50, proliferation, 48 h", "summary_of_the_method": "as §1"}, "[2]": {"test_system": "26S proteasomes from PC-3M cells, trypsin-like (T-L) activity", "assay": "26S proteasome activity assay, T-L", "assay_type": "biochemical", "details": "1h; for IC50: read-out: IC50 for T-L, 26S proteasomes, 37°C"}, "Bel-7740 cells": {"test_system": "Bel-7740 cells", "assay": "Cancer cell proliferation", "assay_type": "cell-based", "details": "read-out: IC50, proliferation, 48 h", "summary_of_the_method": "as §1"}, "[3]": {"test_system": "proteasome β catalytic sites in PC-3M cells", "assay": "Proteasome activity profiling in intact cells", "assay_type": "cell-based", "details": "12.5-400 nM, 3 h", "summary_of_the_method": "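PC-3M cells treated 3 h with test compound (12.5-400 nM), washed and harvested; proteasomes extracted as for the activity assay. Lysates labelled with Me4BodipyFL-Ahx3Leu3VS (5 μM) for 1 h at 37°C, boiled in sample buffer. 20 μg protein per lane on 12.5% SDS-PAGE, in-gel fluorescence scan. Band integrated optical density quantified; three independent experiments.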"}, "PC-3M cells [4]": {"test_system": "PC-3M cells", "assay": "Cell cycle assay", "assay_type": "cell-based", "details": "48 h"}, "HL-60 cells": {"test_system": "HL-60 cells", "assay": "Cancer cell proliferation", "assay_type": "cell-based", "details": "read-out: IC50, proliferation, 48 h", "summary_of_the_method": "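HL-60 in RPMI 1640 with 10% FBS and penicillin/streptomycin at 37°C, 5% CO2. Seeded in 96-well format and exposed 48 h to a range of test compound concentrations, with a reference proteasome inhibitor run alongside. Survival by MTT. IC50 reported as mean ± SD over three independent experiments.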"}, "[5]": {"test_system": "cell cycle proteins in PC-3M cell xenograft tumors", "assay": "Western blot analysis, xenograft tumor tissue", "assay_type": "in vivo, Balb/c male nude mice", "details": "p<0.05", "summary_of_the_method": "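Western blot on PC-3M xenograft tumours from mice dosed i.p. twice weekly. Tissue ground and lysed, whole protein on 10% SDS-PAGE, blotted to nitrocellulose, blocked with 5% milk. Primary antibodies against cyclin B1, p21, p27, wee 1 and others overnight at 4°C, then anti-mouse/anti-rabbit secondaries. ECL imaging; Student's t-test against control.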"}, "[6]": {"test_system": "ubiquitinated and cell cycle proteins in PC-3M cells", "assay": "Western blot analysis, PC-3M cells", "assay_type": "cell-based", "summary_of_the_method": "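PC-3M cells exposed 48 h to a series of test compound concentrations (12.5-100 nM for cell-cycle proteins), then lysed. 10% SDS-PAGE, nitrocellulose, 5% milk block. Primary antibodies (ubiquitin, wee 1, cyclin B1, p27, p21, GAPDH) overnight at 4°C; anti-mouse/anti-rabbit secondaries; ECL detection. Three independent experiments; Student's t-test against control.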"}, "[7]": {"test_system": "26S proteasomes from PC-3M cells, chymotrypsin-like (CT-L) activity", "assay": "26S proteasome activity assay, CT-L", "assay_type": "biochemical", "details": "1h; for IC50: read-out: IC50 for CT-L, 26S proteasomes, 37°C"}, "Viscera": {"assay": "Viscera", "assay_type": "in vivo, Balb/c male nude mice", "details": "all three doses (1.25, 2.25, 3.25 mg/kg), P>0.05", "summary_of_the_method": "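Organ index from the PC-3M xenograft mice (male Balb/c nude; saline, reference inhibitor or test compound at 1.25, 2.25, 3.25 mg/kg i.p. twice weekly, 11 doses over 36 days). On day 37, body weight recorded, then mice killed; heart, liver, lung, brain, kidney and spleen excised and weighed. Group means ± SD compared with control by Student's t-test.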"}, "[8]": {"biological_target": "T1, 26S proteasomes from PC-3M cells, post-glutamyl peptide hydrolase (PGPH) activity (Homo sapiens, UniProt P28072)", "T1 sequence (P28072 35-239)": "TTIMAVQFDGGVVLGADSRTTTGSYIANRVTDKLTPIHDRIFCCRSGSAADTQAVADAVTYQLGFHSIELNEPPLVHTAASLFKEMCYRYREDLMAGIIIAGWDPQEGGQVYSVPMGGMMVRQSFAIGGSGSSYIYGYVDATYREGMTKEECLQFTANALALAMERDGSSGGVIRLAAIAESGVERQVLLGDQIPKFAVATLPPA", "assay": "26S proteasome activity assay, PGPH", "assay_type": "biochemical", "details": "1h"}}}
{"smiles": "CC(C)C[C@H](NC(=O)[C@H](Cc1ccc2ccccc2c1)NC(=O)[C@H](CC(C)C)NC(=O)c1cnccn1)B(O)O", "note": "[YSY01A, N-(2-Pyrazinecarbonyl)-L-leucine-L-(2-naphthyl)-alanine-L-leucine boronic acid]", "values": [{"measurement": "Inhibition efficacy relative to PS341", "setting": "PC-3M cells [1]; 48h", "value": "three times highter"}, {"measurement": "IC50", "setting": "PC-3M cells [1]; read-out: IC50, proliferation, 48 h", "value": "150 ± 9", "unit": "nM"}, {"measurement": "Tumor growth inhibition (final tumor volume)", "setting": "PC-3M cell xenograft; 1.25 mg/kg", "value": 45.7, "unit": "%"}, {"measurement": "Tumor growth inhibition (final tumor volume)", "setting": "PC-3M cell xenograft; 2.25 mg/kg", "value": 52.8, "unit": "%"}, {"measurement": "Tumor growth inhibition (final tumor volume)", "setting": "PC-3M cell xenograft; 3.25 mg/kg", "value": 60.1, "unit": "%"}, {"measurement": "IC50", "setting": "Bcap37 cells", "value": "879 ± 18.2", "unit": "nM"}, {"measurement": "IC50", "setting": "[2]", "value": "1.24 ± 0.077", "unit": "µM"}, {"measurement": "T-L activity inhibited", "setting": "[2]; various YSY01A concentrations", "value": "12-43%"}, {"measurement": "IC50", "setting": "Bel-7740 cells", "value": "286 ± 13.2", "unit": "nM"}, {"measurement": "β5i, β2, β2i, β1 and β1i/β5 fluorgenic bands", "setting": "[3]", "value": "decreased"}, {"measurement": "Increase of cells in the G2/M phase", "setting": "PC-3M cells [4]; 50 nM", "value": 14, "unit": "%"}, {"measurement": "Increase of cells in the G2/M phase", "setting": "PC-3M cells [4]; 100 nM", "value": 44, "unit": "%"}, {"measurement": "IC50", "setting": "HL-60 cells", "value": "170 ± 9.9", "unit": "nM"}, {"measurement": "Protein (cyclinB1, p21, p27, P-cdc2 (tyr15), wee 1) expression from tumor tissue", "setting": "[5]", "value": "enhanced"}, {"measurement": "Protein (cyclinB1, p21, p27, P-cdc2 (tyr15), wee 1) expression", "setting": "[6]; 12.5-100 nM, 48 h, p<0.05 versus control", "value": "increased"}, {"measurement": "Concentration causing ubiquitinated protein accumulation", "setting": "[6]; 48h", "value": 25, "unit": "nM"}, {"measurement": "IC50", "setting": "[7]", "value": "123 ± 18", "unit": "nM"}, {"measurement": "CT-L activity inhibited", "setting": "[7]; various YSY01A concentrations", "value": "34-86%"}, {"measurement": "Impact on viscera index (body, heart, liver, brain, kidney, spleen and lung)", "setting": "Viscera", "value": "slightly impacted"}, {"measurement": "IC50", "setting": "[8]; read-out: IC50 for PGPH, 26S proteasomes, 37°C", "value": "714 ± 44", "unit": "nM"}, {"measurement": "PGPH activity inhibited", "setting": "[8]; various YSY01A concentrations", "value": "12-48%"}]}
{"smiles": "CC(C)C[C@H](NC(=O)[C@H](Cc1ccccc1)NC(=O)c1cnccn1)B(O)O", "note": "[PS341, reference compound]", "values": [{"measurement": "Tumor growth inhibition (final tumor volume)", "setting": "PC-3M cell xenograft; 1.25 mg/kg", "value": 49.6, "unit": "%"}, {"measurement": "IC50", "setting": "[2]", "value": "5.35 ± 0.057", "unit": "µM"}, {"measurement": "IC50", "setting": "[7]", "value": "71 ± 1", "unit": "nM"}]}
